# Organism: Homo sapiens
# Assay: In vitro inhibitory concentration against Chymotrypsin-like activity of the purified human placenta 20S Proteasome
# Assay type: functional
# Outline: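 Purified human placenta 20S proteasome; chymotrypsin-like activity measured by cleavage of the fluorogenic substrate Suc-Leu-Val-Tyr-AMC (AMC release). Trypsin-like (Boc-Leu-Arg-Arg-AMC) and post-glutamyl-peptide hydrolytic-like (Z-Leu-Leu-Glu-AMC) substrates were used for the parallel selectivity assays.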
row,SMILES,IC50 [nM]
1,COc1ccc(CN[C@@H](C(=O)N[C@H](C(=O)NCc2ccc(OC)cc2O)C(C)C)[C@H](O)[C@H](Cc2ccccc2)NC(=O)[C@@H](NC(=O)CCc2cccc(N)c2)C(C)(C)C)cc1,600
2,COc1ccc(CN[C@@H](C(=O)N[C@H](C(=O)NCc2ccc(OC)cc2O)C(C)C)[C@H](O)[C@H](Cc2ccccc2)NC(=O)[C@@H](NC(=O)OCc2cc(C)cc(C)c2)C(C)(C)C)cc1,1100
3,COc1ccc(CN[C@@H](C(=O)N[C@H](C(=O)NCc2ccc(OC)cc2OC)C(C)C)[C@H](O)[C@H](Cc2ccccc2)NC(=O)[C@@H](NC(=O)OCc2ccccc2)C(C)C)cc1,> 20000
4,COc1ccc(CN[C@@H](C(=O)N[C@H](C(=O)NCc2ccc(OC)cc2O)C(C)C)[C@H](O)[C@H](Cc2ccccc2)NC(=O)[C@@H](NC(=O)OC(C)(C)C)C(C)(C)C)cc1,27000
5,COc1ccc(CN[C@@H](C(=O)N[C@H](C(=O)NCc2ccc(OC)cc2O)C(C)C)[C@H](O)[C@H](Cc2ccccc2)NC(=O)[C@@H](N)C(C)(C)C)cc1,70000
6,COc1ccc(CN[C@@H](C(=O)N[C@H](C(=O)NCc2ccc(OC)cc2O)C(C)C)[C@H](O)[C@H](Cc2ccccc2)NC(=O)[C@@H](NC(=O)Cc2cccc3ccccc23)C(C)(C)C)cc1,100

# Continued, values first:
row,IC50 [nM],SMILES
1,600,COc1ccc(CN[C@@H](C(=O)N[C@H](C(=O)NCc2ccc(OC)cc2O)C(C)C)[C@H](O)[C@H](Cc2ccccc2)NC(=O)[C@@H](NC(=O)OCc2cccc(N)c2)C(C)(C)C)cc1
2,2000,COc1ccc(CN[C@@H](C(=O)N[C@H](C(=O)NCc2ccc(OC)cc2O)C(C)C)[C@H](O)[C@H](Cc2ccccc2)NC(=O)[C@@H](NC(=O)OCc2cccc3ccccc23)C(C)(C)C)cc1
3,900,COc1ccc(CN[C@@H](C(=O)N[C@H](C(=O)NCc2ccc(OC)cc2O)C(C)C)[C@H](O)[C@H](Cc2ccccc2)NC(=O)[C@@H](NC(=O)OCc2ccccc2)C(C)(C)C)cc1
4,3300,COc1ccc(CN[C@@H](C(=O)N[C@H](C(=O)NCc2ccc(OC)cc2O)C(C)C)[C@H](O)[C@H](Cc2ccccc2)NC(=O)[C@@H](NC(=O)OCc2ccccc2)C(C)C)cc1
5,500,COc1ccc(CN[C@@H](C(=O)N[C@H](C(=O)NCc2ccc(OC)cc2O)C(C)C)[C@H](O)[C@H](Cc2ccccc2)NC(=O)[C@@H](NC(=O)OCc2cccc(C)c2)C(C)(C)C)cc1
6,72000,COc1ccc(CN[C@@H](C(=O)N[C@H](C(=O)NCc2ccccc2O)C(C)C)[C@H](O)[C@H](Cc2ccccc2)NC(=O)[C@@H](NC(=O)OCc2ccccc2)C(C)(C)C)cc1

# Source: ChEMBL document CHEMBL1134066, “A new structural class of selective and non-covalent inhibitors of the chymotrypsin-like activity of the 20S proteasome” (Bioorg Med Chem Lett, 2001)
